Calls of active or inactive are those of the source. No cut-off for these calls is given here. Positions of bridges follow the written chain, without caps; N, C: chain ends. Residues, ends and D or L forms follow the SMILES beside them.
How the values were obtained:
[1] = target: Potassium voltage-gated channel subfamily A member 3 (Homo sapiens) (UniProt P22001); assay: Inhibition of human Kv1.3 at 100 uM
Outline: (§1)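 Potassium currents were recorded by two-electrode voltage clamp in oocytes 1–4 days after injecting 50 nl cRNA (1 ng/nl), at 18–22 °C. Bath was 96 mM NaCl, 2 mM KCl, 1.8 mM CaCl2, 2 mM MgCl2, 5 mM HEPES pH 7.4. Toxin was bath-applied at 100 µM. Currents were filtered at 0.5 kHz and sampled at 2 kHz.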

[2] = target: Neuronal acetylcholine receptor subunit alpha-7 (Homo sapiens) (UniProt P36544); assay: Inhibition of human nAChR alpha7
[3] = target: Sodium channel protein type 2 subunit alpha (Homo sapiens) (UniProt Q99250); assay: Inhibition of human NaV1.2 at 100 uM
Outline: (§2)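 Two-electrode voltage clamp of oocytes injected with 50 nl cRNA (1 ng/nl) and recorded 1–4 days later at 18–22 °C. Bath was 96 mM NaCl, 2 mM KCl, 1.8 mM CaCl2, 2 mM MgCl2, 5 mM HEPES pH 7.4. Toxin was applied to the bath at 100 µM. Currents were evoked by 100 ms depolarisation to the voltage of maximal sodium current, filtered at 2 kHz and sampled at 20 kHz.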

[4] = target: T1, Melanocortin receptor 4 (Homo sapiens, UniProt P32245); assay: Displacement of [125I]-NDP-alpha-MSH from human MC4R expressed in CHO-K1 cell membranes incubated for 3 hrs by top-count beta counting
Outline: (§3)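 Membranes were from CHO cells stably expressing hMC1R, hMC4R or hMC5R, or from HEK293 cells expressing hMC3R. Competition used 50 pM 125I-NDP-α-MSH with varied competitor, 3 h at room temperature, in 25 mM HEPES pH 7.4, 1 mM MgCl2, 1 mM CaCl2, 0.2 g/L BSA. Nonspecific binding was set with 1 µM NDP-α-MSH. Samples were filtered on PEI-treated GF/C and scintillation counted. At least three experiments in duplicate, mean ± SEM.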

[5] = target: Potassium voltage-gated channel subfamily A member 6 (Homo sapiens) (UniProt P17658); assay: Inhibition of human Kv1.6 at 100 uM; outline: as §1
[6] = target: Melanocortin receptor 5 (Homo sapiens, UniProt P33032); assay: Displacement of [125I]-NDP-alpha-MSH from human MC5R expressed in CHO-K1 cell membranes incubated for 3 hrs by top-count beta counting; outline: as §3
[7] = target: Potassium voltage-gated channel subfamily A member 4 (Homo sapiens) (UniProt P22459); assay: Inhibition of human Kv1.4 at 100 uM; outline: as §1
[8] = target: G protein-activated inward rectifier potassium channel 1 (Homo sapiens) (UniProt P48549); assay: Inhibition of human GIRK1 at 100 uM
Outline: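 Two-electrode voltage clamp of cRNA-injected oocytes at 18–22 °C, holding at −70 mV. Oocytes were superfused with high-K+ solution (96 mM KCl, 2 mM NaCl, 1 mM MgCl2, 1.8 mM CaCl2, 5 mM HEPES pH 7.5). Toxin was applied to the bath at 100 µM. Currents were filtered at 0.05 kHz and sampled at 0.1 kHz.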

[9] = target: Voltage-gated potassium channel KCNC1 (Homo sapiens) (UniProt P48547); assay: Inhibition of human Kv3.1 at 100 uM; outline: as §1
[10] = target: Sodium channel protein type 4 subunit alpha (Homo sapiens) (UniProt P35499); assay: Inhibition of human NaV1.4 at 100 uM; outline: as §2
[11] = target: Potassium voltage-gated channel subfamily A member 2 (Homo sapiens) (UniProt P16389); assay: Inhibition of human Kv1.2 at 100 uM; outline: as §1
[12] = target: Potassium voltage-gated channel subfamily A member 1 (Homo sapiens) (UniProt Q09470); assay: Inhibition of human Kv1.1 at 100 uM; outline: as §1
[13] = target: Potassium voltage-gated channel subfamily A member 5 (Homo sapiens) (UniProt P22460); assay: Inhibition of human Kv1.5 at 100 uM; outline: as §1
[14] = target: T1, Melanocortin receptor 4; assay: Agonist activity at human MC4R expressed in HEK293 cells assessed as stimulation of cAMP accumulation at 100 uM incubated for 3 hrs by luciferase reporter gene assay; assay type: functional, cell-based
[15] = target: Sodium channel protein type 3 subunit alpha (Homo sapiens) (UniProt Q9NY46); assay: Inhibition of human NaV1.3 at 100 uM; outline: as §2
[16] = target: Melanocortin receptor 3 (Homo sapiens, UniProt P41968); assay: Displacement of [125I]-NDP-alpha-MSH from human MC3R expressed in HEK293 cell membranes incubated for 3 hrs by top-count beta counting
[17] = target: Potassium voltage-gated channel subfamily KQT member 3 (Homo sapiens) (UniProt O43525); assay: Inhibition of human Kv7.3 at 100 uM; outline: as §1
[18] = target: Sodium channel protein type 1 subunit alpha (Homo sapiens) (UniProt P35498); assay: Inhibition of human NaV1.1 at 100 uM; outline: as §2
[19] = test system: HEK293; assay: Effect on cAMP production in HEK293 cells at 100 uM incubated for 3 hrs by luciferase reporter gene assay; assay type: functional, cell-based; conditions: Homo sapiens
[20] = target: T2, Melanocyte-stimulating hormone receptor (Homo sapiens, UniProt Q01726); assay: Activity at N-terminal HA-tagged and C-terminal FLAG-tagged human MC1R expressed in HEK293 cells assessed as potentiation of alpha-MSH-induced cAMP accumulation at 100 uM incubated for 3 hrs by luciferase reporter gene assay; assay type: functional, cell-based
Target sequence in this assay (Q01726 whole entry, looked up): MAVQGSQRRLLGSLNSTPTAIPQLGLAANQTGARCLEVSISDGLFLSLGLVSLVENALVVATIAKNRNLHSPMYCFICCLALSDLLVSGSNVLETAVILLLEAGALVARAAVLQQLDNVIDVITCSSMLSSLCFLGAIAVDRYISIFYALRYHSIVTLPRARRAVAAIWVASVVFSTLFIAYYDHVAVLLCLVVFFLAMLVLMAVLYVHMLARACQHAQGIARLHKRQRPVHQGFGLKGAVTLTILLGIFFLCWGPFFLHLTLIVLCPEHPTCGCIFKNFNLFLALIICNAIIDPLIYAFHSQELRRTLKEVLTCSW

[21] = target: Voltage-dependent T-type calcium channel subunit alpha-1I (Homo sapiens) (UniProt Q9P0X4); assay: Inhibition of human Cav3.3 at 100 uM
Outline: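 Oocyte two-electrode voltage clamp at 18–22 °C, 1–4 days after cRNA injection (50 nl, 1 ng/nl). Toxin was bath-applied at 100 µM. Currents were carried by 10 mM Ba2+ and elicited by 200 ms depolarisations from −90 mV to between −50 and +30 mV, filtered at 0.5 kHz and sampled at 2 kHz.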

[22] = target: Sodium channel protein type 10 subunit alpha (Homo sapiens) (UniProt Q9Y5Y9); assay: Inhibition of human NaV1.8 at 100 uM
[23] = target: Sodium channel protein type 8 subunit alpha (Homo sapiens) (UniProt Q9UQD0); assay: Inhibition of human NaV1.6 at 100 uM; outline: as §2
[24] = target: Sodium channel protein type 5 subunit alpha (Homo sapiens, UniProt Q14524); assay: Inhibition of human NaV1.5 at 100 uM; outline: as §2
[25] = target: T1, Melanocortin receptor 4; assay: Antagonist activity at human MC4R transiently expressed in HEK293 cells assessed as reduction in alpha-MSH-induced cAMP accumulation at 100 uM incubated for 3 hrs by luciferase reporter gene assay
[26] = target: T1, Melanocortin receptor 4; assay: Displacement of [125I]-NDP-alpha-MSH from human MC4R expressed in CHO-K1 cell membranes incubated for 3 hrs by top-count beta counting relative to control; conditions: concentration not given here; outline: as §3
[27] = target: Voltage-gated delayed rectifier potassium channel KCNH1 (Homo sapiens) (UniProt O95259); assay: Inhibition of human Kv10.1 at 100 uM; outline: as §1
[28] = target: Voltage-gated inwardly rectifying potassium channel KCNH2 (Homo sapiens, UniProt Q12809); assay: Inhibition of human Kv11.1 at 100 uM; outline: as §1
[29] = target: A-type voltage-gated potassium channel KCND3 (Homo sapiens, UniProt Q9UK17); assay: Inhibition of human Kv4.3 at 100 uM; outline: as §1
[30] = target: Potassium voltage-gated channel subfamily KQT member 1 (Homo sapiens, UniProt P51787); assay: Inhibition of human Kv7.1 at 100 uM; outline: as §1
[31] = target: T2, Melanocyte-stimulating hormone receptor; assay: Displacement of [125I]-NDP-alpha-MSH from human MC1R expressed in CHO-K1 cell membranes incubated for 3 hrs by top-count beta counting; outline: as §3
Target sequence in this assay (Q01726 whole entry): as the sequence (Q01726 whole entry, looked up) above

[32] = target: T2, Melanocyte-stimulating hormone receptor; assay: Agonist activity at N-terminal HA-tagged and C-terminal FLAG-tagged human MC1R expressed in HEK293 cells assessed as stimulation of cAMP accumulation at 100 uM incubated for 3 hrs by luciferase reporter gene assay; assay type: functional, cell-based
Target sequence in this assay (Q01726 whole entry, looked up): as above

[33] = target: Potassium voltage-gated channel subfamily B member 1 (Homo sapiens) (UniProt Q14721); assay: Inhibition of human Kv2.1 at 100 uM; outline: as §1
[34] = target: Acetylcholine receptor; alpha1/beta1/delta/gamma (Homo sapiens) (UniProt P02708+P07510+P11230+Q07001); assay: Inhibition of human nAChR alpha1(2)beta1gammadelta; assay type: protein-complex assay

T1 sequence (P32245 whole entry): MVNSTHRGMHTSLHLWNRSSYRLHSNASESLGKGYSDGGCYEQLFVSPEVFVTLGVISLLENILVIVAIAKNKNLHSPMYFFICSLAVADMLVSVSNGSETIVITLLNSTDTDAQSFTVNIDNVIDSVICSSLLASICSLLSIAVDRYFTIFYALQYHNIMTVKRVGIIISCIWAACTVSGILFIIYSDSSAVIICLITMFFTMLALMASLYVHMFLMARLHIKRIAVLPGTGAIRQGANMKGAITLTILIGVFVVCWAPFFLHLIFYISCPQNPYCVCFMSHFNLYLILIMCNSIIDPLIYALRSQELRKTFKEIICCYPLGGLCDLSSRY
Sequence of Voltage-gated potassium channel KCNC1 (Homo sapiens) (P48547 whole entry): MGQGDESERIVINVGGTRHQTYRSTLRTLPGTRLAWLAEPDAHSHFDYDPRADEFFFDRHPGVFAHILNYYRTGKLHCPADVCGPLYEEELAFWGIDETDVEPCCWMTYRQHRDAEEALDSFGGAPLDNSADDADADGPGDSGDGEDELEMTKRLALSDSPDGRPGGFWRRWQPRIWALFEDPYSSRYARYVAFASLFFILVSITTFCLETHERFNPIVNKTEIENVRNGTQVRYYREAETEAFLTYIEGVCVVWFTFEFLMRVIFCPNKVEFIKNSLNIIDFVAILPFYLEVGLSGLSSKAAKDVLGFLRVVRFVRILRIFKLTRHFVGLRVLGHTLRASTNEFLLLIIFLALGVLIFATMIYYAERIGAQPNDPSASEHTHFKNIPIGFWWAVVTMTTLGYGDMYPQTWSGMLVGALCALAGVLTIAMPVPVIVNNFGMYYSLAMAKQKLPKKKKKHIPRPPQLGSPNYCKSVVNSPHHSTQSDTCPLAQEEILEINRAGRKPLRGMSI
Sequence of Voltage-gated delayed rectifier potassium channel KCNH1 (Homo sapiens) (O95259 whole entry): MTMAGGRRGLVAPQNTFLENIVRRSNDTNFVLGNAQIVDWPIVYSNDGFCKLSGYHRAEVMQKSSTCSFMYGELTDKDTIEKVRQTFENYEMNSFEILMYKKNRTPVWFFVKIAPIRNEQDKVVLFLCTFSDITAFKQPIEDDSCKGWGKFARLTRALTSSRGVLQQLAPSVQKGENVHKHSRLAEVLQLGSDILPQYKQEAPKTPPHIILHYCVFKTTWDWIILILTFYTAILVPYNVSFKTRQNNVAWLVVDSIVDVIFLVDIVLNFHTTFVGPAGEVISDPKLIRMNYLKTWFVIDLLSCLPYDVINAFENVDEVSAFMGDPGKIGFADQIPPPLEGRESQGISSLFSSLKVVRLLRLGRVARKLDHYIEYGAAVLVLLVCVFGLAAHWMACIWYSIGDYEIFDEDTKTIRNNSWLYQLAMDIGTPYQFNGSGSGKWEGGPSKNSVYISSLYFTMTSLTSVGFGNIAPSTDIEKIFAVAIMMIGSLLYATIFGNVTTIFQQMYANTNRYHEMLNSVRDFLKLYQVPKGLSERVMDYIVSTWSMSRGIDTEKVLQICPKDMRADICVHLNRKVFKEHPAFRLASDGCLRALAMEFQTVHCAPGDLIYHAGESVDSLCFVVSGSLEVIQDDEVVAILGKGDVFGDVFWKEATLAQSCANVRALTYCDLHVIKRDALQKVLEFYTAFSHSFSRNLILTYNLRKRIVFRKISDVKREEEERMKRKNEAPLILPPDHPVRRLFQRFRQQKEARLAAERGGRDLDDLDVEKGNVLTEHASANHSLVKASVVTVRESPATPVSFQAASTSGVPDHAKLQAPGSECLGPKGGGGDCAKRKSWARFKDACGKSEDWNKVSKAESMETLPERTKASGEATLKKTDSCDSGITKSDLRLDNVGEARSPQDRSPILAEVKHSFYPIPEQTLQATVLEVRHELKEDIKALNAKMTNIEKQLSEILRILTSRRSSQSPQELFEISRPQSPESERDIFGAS
Sequence of Potassium voltage-gated channel subfamily A member 2 (Homo sapiens) (P16389 whole entry): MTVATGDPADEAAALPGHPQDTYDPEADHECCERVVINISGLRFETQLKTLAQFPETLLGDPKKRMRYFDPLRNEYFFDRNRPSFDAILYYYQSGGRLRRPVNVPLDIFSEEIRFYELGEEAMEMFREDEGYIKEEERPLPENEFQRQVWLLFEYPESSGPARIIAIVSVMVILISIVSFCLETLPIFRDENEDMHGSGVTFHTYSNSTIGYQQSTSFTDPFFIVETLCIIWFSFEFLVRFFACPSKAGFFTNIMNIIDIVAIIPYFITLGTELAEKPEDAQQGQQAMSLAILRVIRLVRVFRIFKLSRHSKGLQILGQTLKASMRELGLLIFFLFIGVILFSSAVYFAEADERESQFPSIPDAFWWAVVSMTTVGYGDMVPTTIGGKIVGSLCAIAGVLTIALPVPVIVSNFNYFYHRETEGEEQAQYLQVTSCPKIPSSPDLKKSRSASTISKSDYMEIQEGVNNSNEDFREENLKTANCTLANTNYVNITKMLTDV
Sequence of Sodium channel protein type 10 subunit alpha (Homo sapiens) (Q9Y5Y9 whole entry, looked up): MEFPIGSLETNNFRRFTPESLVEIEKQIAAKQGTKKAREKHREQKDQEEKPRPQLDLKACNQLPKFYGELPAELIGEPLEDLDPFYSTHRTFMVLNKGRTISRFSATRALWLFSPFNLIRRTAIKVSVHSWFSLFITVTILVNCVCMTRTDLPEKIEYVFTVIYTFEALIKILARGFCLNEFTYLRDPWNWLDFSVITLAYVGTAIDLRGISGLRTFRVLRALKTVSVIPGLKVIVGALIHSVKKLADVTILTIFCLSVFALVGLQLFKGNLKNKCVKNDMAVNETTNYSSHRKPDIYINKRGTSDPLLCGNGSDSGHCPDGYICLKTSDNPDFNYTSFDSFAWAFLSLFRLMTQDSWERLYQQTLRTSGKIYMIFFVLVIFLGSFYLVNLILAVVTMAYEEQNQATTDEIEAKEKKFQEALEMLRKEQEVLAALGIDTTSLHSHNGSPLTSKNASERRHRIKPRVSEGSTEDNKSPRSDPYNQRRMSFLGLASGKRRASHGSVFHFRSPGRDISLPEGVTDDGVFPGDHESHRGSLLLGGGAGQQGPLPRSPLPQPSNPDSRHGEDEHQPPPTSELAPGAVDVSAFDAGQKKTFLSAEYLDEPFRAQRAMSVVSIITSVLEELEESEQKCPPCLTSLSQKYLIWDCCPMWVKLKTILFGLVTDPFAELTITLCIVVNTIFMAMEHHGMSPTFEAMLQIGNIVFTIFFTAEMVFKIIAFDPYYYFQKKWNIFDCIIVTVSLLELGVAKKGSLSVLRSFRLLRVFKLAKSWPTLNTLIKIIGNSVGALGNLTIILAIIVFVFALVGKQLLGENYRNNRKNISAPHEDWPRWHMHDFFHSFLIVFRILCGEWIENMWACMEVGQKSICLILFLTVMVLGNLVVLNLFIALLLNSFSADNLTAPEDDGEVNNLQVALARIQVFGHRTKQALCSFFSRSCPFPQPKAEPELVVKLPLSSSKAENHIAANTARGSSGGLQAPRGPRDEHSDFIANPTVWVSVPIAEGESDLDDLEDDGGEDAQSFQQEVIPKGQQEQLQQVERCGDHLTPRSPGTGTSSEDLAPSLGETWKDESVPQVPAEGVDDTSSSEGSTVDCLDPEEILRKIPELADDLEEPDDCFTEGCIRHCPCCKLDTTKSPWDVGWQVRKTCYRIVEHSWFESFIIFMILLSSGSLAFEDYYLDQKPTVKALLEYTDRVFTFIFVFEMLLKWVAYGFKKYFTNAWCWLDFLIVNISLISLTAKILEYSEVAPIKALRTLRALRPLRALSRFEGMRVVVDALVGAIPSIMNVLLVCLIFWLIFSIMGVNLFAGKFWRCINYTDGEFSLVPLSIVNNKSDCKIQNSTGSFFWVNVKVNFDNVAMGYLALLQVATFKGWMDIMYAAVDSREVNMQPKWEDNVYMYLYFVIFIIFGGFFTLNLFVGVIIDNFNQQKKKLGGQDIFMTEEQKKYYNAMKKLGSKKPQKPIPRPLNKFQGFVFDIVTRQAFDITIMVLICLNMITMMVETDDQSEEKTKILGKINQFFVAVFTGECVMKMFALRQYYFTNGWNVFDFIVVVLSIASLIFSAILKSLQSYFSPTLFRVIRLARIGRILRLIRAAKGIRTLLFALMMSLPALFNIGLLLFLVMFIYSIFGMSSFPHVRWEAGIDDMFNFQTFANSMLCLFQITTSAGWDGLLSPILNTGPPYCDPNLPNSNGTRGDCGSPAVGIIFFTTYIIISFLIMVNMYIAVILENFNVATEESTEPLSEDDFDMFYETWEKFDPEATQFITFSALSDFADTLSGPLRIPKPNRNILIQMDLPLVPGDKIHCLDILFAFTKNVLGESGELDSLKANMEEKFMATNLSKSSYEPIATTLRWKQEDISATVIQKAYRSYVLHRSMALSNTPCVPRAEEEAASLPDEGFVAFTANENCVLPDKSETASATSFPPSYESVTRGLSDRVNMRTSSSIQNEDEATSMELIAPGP
Sequence of Melanocortin receptor 3 (P41968 whole entry): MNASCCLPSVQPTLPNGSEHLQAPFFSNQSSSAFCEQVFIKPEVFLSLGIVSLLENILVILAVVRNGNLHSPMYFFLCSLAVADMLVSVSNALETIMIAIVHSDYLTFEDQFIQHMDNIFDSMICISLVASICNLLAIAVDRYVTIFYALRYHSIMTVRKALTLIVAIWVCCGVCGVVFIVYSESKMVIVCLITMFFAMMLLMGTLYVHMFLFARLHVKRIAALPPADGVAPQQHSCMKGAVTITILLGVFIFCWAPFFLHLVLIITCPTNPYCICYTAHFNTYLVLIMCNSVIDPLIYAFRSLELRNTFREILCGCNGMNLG

SMILES | inhibition [1] | inhibition [2] | inhibition [3] | Ki [4] [µM] | inhibition [5] | Ki [6] [µM] | inhibition [7] | inhibition [8] | inhibition [9] | inhibition [10] | inhibition [11] | inhibition [12] | inhibition [13] | Activity [14] | inhibition [15] | Ki [16] [µM] | inhibition [17] | inhibition [18] | Activity [19] | Activity [20] | other results
CC[C@H](C)[C@@H]1NC(=O)[C@H](C)NC(=O)[C@H](CCCCN)NC(=O)[C@H](CC(C)C)NC(=O)[C@@H]2CSSC[C@@H](C(=O)O)NC(=O)[C@H](CCCCN)NC(=O)[C@@H]3CSSC[C@H](NC(=O)[C@H](CCC(=O)O)NC(=O)[C@H](C(C)C)NC(=O)[C@H](CO)NC(=O)[C@H](C)NC(=O)[C@H](CO)NC(=O)[C@@H](NC(=O)[C@H](CCCNC(=N)N)NC(=O)[C@H](CCSC)NC(=O)[C@H](CC(=O)O)NC(=O)[C@H](CCSC)NC(=O)[C@@H](N)CCC(N)=O)CSSC[C@H](NC(=O)[C@H](CCCCN)NC(=O)CNC(=O)[C@H](Cc4ccccc4)NC(=O)[C@H]([C@@H](C)CC)NC(=O)[C@H](CO)NC(=O)CNC1=O)C(=O)N[C@@H](CCSC)C(=O)N[C@@H](CC(N)=O)C(=O)N[C@@H](CCCCN)C(=O)N[C@@H](CCCCN)C(=O)N3)C(=O)N[C@@H](CCCCN)C(=O)N[C@@H](CCC(N)=O)C(=O)N[C@@H](CCCCN)C(=O)N2 (H-QMDMRCSASVECKQKCLKAIGSIFGKCMNKKCKC-OH; disulfide 6-27, 12-32, 16-34) | inactive | inactive | inactive | 2.6 | inactive | 2.2 | inactive | inactive | inactive | inactive | inactive | inactive | inactive | inactive | inactive | 3.9 | inactive | inactive | inactive | Active | inhibition [21]: inactive; inhibition [22]: inactive; inhibition [23]: inactive; inhibition (INH) [24]: Not Active; Activity [25]: inactive; inhibition [26]: 86%; inhibition [27]: inactive; inhibition (INH) [28]: Not Active; inhibition (INH) [29]: Not Active; inhibition (INH) [30]: Not Active; Ki [31]: 2.9 µM; Activity [32]: Active; inhibition [33]: inactive; inhibition [34]: inactive
CC[C@H](C)[C@@H]1NC(=O)[C@@H]2CCCN2C(=O)CNC(=O)[C@H](CO)NC(=O)[C@@H]2CSSC[C@@H]3NC(=O)[C@H]([C@@H](C)O)NC(=O)CNC(=O)[C@H](CSSC[C@H](NC(=O)[C@@H](N)CCCNC(=N)N)C(=O)N[C@@H](CC(C)C)C(=O)N[C@@H](Cc4cnc[nH]4)C(=O)N[C@@H](C)C(=O)NCC(=O)N[C@@H](C)C(=O)N[C@@H](C)C(=O)N2)NC(=O)[C@H](CSSC[C@@H](C(=O)N[C@H](C(=O)O)[C@@H](C)O)NC(=O)[C@H](CCCCN)NC(=O)[C@H](CCCNC(=N)N)NC(=O)[C@H](CCCNC(=N)N)NC(=O)[C@H](CO)NC3=O)NC(=O)[C@@H]2CCCN2C(=O)[C@H]([C@@H](C)CC)NC(=O)[C@H](CCCCN)NC(=O)[C@H](CCC(N)=O)NC1=O (H-RCLHAGAACSGPIQKIPCCGTCSRRKCT-OH; disulfide 2-19, 9-22, 18-27) | inactive | inactive | inactive | 7.1 | inactive | 10 | inactive | inactive | inactive | inactive | inactive | inactive | inactive | inactive | inactive | 19.8 | inactive | inactive | inactive | Active | inhibition [21]: inactive; inhibition [22]: inactive; inhibition [23]: inactive; inhibition (INH) [24]: Not Active; Activity [25]: inactive; inhibition [26]: 97%; inhibition [27]: inactive; inhibition (INH) [28]: Not Active; inhibition (INH) [29]: Not Active; inhibition (INH) [30]: Not Active; Ki [31]: 1.8 µM; Activity [32]: Active; inhibition [33]: inactive; inhibition [34]: inactive
